Each structure is given as a SMILES string.

One test addresses T1, Polyunsaturated fatty acid lipoxygenase ALOX15 (Homo sapiens, UniProt P16050).
T1 sequence (P16050 whole entry): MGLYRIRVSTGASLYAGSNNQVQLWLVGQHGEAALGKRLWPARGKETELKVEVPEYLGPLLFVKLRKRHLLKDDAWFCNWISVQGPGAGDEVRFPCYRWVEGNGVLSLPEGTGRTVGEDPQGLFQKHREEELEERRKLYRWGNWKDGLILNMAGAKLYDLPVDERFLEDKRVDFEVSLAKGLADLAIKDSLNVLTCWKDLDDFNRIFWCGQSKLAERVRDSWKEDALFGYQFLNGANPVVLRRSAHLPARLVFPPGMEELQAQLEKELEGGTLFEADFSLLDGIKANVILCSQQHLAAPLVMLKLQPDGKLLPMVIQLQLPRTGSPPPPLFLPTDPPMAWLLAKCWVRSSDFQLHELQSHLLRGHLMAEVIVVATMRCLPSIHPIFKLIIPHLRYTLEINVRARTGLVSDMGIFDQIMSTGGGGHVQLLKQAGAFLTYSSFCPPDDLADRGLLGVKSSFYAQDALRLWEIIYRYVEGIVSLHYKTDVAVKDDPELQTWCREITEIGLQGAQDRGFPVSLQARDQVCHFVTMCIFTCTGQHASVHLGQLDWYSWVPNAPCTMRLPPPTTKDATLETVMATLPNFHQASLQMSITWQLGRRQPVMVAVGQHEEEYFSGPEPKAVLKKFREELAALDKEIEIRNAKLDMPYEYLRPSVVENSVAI
Put plainly: Inhibition of 15-Lipoxygenase-mediated 15-HETE in human neutrophil after 15 mins by HPLC analysis.
Settings: not given
Put shortly:
(§1)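 Freshly isolated human blood neutrophils, 5 × 10^6/mL in PBS pH 7.4 with 1 mg/mL glucose and 1 mM CaCl2, preincubated with compound 15 min at RT. Stimulated with 2.5 µM A23187 plus 20 µM AA for 10 min at 37 °C. Stopped with methanol/HCl, PGB1 internal standard. 12-HETE or 15-HETE measured by HPLC. Residual activity tested at 30 µM.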
Turning to `Cc1ccc(-c2cc(CCC(=O)N3CCN(Cc4ccc(C(C)(C)C)cc4)CC3)nn2-c2ccc3ccccc3n2)cc1`, the IC50 was greater than 10 µM.
On the same count and under the same terms, then `CCOC(=O)C1CCN(C(=O)CCc2cc(-c3ccc(C)cc3)n(-c3ccc4ccccc4n3)n2)CC1`, with greater than 10 µM; and `Cc1ccc(-c2cc(CCC(=O)N3CCN(Cc4ccc(C(C)(C)C)cc4)CC3)nn2-c2ccccc2)cc1`, with greater than 10 µM; and `Cc1ccc(-c2cc(CCC(=O)Oc3ccc(C(C)C)cc3)nn2-c2ccccc2)cc1`, with greater than 10 µM.

A further test addresses T2, Polyunsaturated fatty acid 5-lipoxygenase (Homo sapiens) (UniProt P09917).
T2 sequence (whole entry): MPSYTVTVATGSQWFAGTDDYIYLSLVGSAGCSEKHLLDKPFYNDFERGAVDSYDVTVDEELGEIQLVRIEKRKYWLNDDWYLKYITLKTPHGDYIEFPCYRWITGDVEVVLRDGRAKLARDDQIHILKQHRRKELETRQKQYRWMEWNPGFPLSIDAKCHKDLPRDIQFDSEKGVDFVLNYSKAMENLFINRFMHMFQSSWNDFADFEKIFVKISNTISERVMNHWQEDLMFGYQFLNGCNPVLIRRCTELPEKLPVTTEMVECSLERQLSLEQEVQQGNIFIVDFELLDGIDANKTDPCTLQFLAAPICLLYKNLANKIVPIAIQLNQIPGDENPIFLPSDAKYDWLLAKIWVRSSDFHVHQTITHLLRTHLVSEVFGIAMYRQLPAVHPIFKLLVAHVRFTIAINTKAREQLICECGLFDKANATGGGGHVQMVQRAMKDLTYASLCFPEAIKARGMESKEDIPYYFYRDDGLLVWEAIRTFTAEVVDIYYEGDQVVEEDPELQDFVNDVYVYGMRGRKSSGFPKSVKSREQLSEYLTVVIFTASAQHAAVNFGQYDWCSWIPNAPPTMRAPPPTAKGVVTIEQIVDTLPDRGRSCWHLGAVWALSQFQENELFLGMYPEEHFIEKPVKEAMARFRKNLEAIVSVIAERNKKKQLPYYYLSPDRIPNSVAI
Put plainly: Inhibition of 5-Lipoxygenase in arachidonic acid-stimulated human neutrophils assessed as residual activity at 10 uM after 15 mins by HPLC analysis in presence of A23187.
Settings: not given
Put shortly: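 Human neutrophils, 5 × 10^6/mL in PBS/glucose/1 mM CaCl2, preincubated 15 min at RT, then 2.5 µM A23187 plus 20 µM AA for 10 min at 37 °C. Methanol stop, PGB1 internal standard, HPLC of LTB4, its all-trans isomers and 5-H(p)ETE. Residual % versus 0.3% DMSO vehicle, mean ± SEM, n = 3–5. IC50 by linear interpolation from 4–5 concentrations.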
`Cc1ccc(-c2cc(CCC(=O)Oc3ccc(C(C)C)cc3)nn2-c2ccc(Cl)nn2)cc1`: the Activity worked out at 46.4%.
The same measure, in the same setting: then `Cc1ccc(-c2cc(CCC(=O)N3CCN(Cc4ccc(C(C)(C)C)cc4)CC3)nn2-c2ccc3ccccc3n2)cc1`, with 16.4%; and `CCOC(=O)C1CCN(C(=O)CCc2cc(-c3ccc(C)cc3)n(-c3ccc4ccccc4n3)n2)CC1`, with 25.8%; and `Cc1ccc(-c2cc(CCC(=O)N3CCN(Cc4ccc(C(C)(C)C)cc4)CC3)nn2-c2ccccc2)cc1`, with 13.5%.
The same measure, in the same setting: next, `Cc1ccc(-c2cc(CCC(=O)Oc3ccc(C(C)C)cc3)nn2-c2ccccc2)cc1`: 20.4%.

The target of the next test is T3, Polyunsaturated fatty acid lipoxygenase ALOX15 (Homo sapiens) (UniProt P16050).
T3 sequence (whole entry): T1 sequence (P16050 whole entry)
Put plainly: Inhibition of 15-Lipoxygenase-mediated 15-HETE in human neutrophil assessed as residual activity at 30 uM after 15 mins by HPLC analysis.
Settings: not given
Put shortly: as §1
In the case of `Cc1ccc(-c2cc(CCC(=O)N3CCN(Cc4ccc(C(C)(C)C)cc4)CC3)nn2-c2ccc3ccccc3n2)cc1`, the Activity was determined as 145%.
Same read-out and setting: next, `CCOC(=O)C1CCN(C(=O)CCc2cc(-c3ccc(C)cc3)n(-c3ccc4ccccc4n3)n2)CC1`: 149%; `Cc1ccc(-c2cc(CCC(=O)N3CCN(Cc4ccc(C(C)(C)C)cc4)CC3)nn2-c2ccccc2)cc1`: 261%.
Consider `Cc1ccc(-c2cc(CCC(=O)Oc3ccc(C(C)C)cc3)nn2-c2ccccc2)cc1`, for which the Activity amounted to 124%.

For another test, the target named is T4, Polyunsaturated fatty acid lipoxygenase ALOX12 (Homo sapiens) (UniProt P18054).
T4 sequence (whole entry): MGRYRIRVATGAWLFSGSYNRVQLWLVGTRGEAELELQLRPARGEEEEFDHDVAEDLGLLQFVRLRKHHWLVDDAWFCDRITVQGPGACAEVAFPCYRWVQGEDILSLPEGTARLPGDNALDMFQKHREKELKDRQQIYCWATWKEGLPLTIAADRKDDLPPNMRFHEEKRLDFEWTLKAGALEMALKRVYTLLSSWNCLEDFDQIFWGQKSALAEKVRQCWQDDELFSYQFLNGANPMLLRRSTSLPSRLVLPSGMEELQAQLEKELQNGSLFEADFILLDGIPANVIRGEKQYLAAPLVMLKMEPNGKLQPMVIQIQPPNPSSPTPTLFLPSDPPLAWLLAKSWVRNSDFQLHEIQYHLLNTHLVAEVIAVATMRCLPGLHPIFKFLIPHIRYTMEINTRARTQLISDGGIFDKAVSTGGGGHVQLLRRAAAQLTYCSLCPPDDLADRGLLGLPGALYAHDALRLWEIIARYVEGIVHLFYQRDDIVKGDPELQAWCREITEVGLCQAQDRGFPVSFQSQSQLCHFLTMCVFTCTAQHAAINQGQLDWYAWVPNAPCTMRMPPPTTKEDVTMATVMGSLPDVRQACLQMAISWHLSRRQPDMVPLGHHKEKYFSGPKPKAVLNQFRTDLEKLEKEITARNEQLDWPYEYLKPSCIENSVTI
The experiment in a line: Inhibition of 12-Lipoxygenase-mediated 12-HETE in human neutrophil assessed as residual activity at 30 uM after 15 mins by HPLC analysis.
Settings: not given
Put shortly:
as §1
For `Cc1ccc(-c2cc(CCC(=O)Oc3ccc(C(C)C)cc3)nn2-c2ccc(Cl)nn2)cc1`, the Activity stood at 77.1%.
Same read-out and setting: then `Cc1ccc(-c2cc(CCC(=O)N3CCN(Cc4ccc(C(C)(C)C)cc4)CC3)nn2-c2ccc3ccccc3n2)cc1`, with 111%.
As to `CCOC(=O)C1CCN(C(=O)CCc2cc(-c3ccc(C)cc3)n(-c3ccc4ccccc4n3)n2)CC1`, the Activity came out at 91.9%.
The same measure, in the same setting: next, `Cc1ccc(-c2cc(CCC(=O)N3CCN(Cc4ccc(C(C)(C)C)cc4)CC3)nn2-c2ccccc2)cc1`: 118%; `Cc1ccc(-c2cc(CCC(=O)Oc3ccc(C(C)C)cc3)nn2-c2ccccc2)cc1`: 67.2%.

Another test has as its target T5, Polyunsaturated fatty acid lipoxygenase ALOX12 (Homo sapiens, UniProt P18054).
T5 sequence (P18054 whole entry): T4 sequence (whole entry)
Put plainly: Inhibition of 12-Lipoxygenase-mediated 12-HETE in human neutrophil after 15 mins by HPLC analysis.
Settings: not given
In outline: as §1
`Cc1ccc(-c2cc(CCC(=O)Oc3ccc(C(C)C)cc3)nn2-c2ccc(Cl)nn2)cc1` yielded an IC50 greater than 10 µM.
Same read-out and setting: then `Cc1ccc(-c2cc(CCC(=O)N3CCN(Cc4ccc(C(C)(C)C)cc4)CC3)nn2-c2ccc3ccccc3n2)cc1`, with greater than 10 µM; and `CCOC(=O)C1CCN(C(=O)CCc2cc(-c3ccc(C)cc3)n(-c3ccc4ccccc4n3)n2)CC1`, with greater than 10 µM.
The same measure, in the same setting: next, `Cc1ccc(-c2cc(CCC(=O)N3CCN(Cc4ccc(C(C)(C)C)cc4)CC3)nn2-c2ccccc2)cc1`: greater than 10 µM.
Same read-out and setting: next, `Cc1ccc(-c2cc(CCC(=O)Oc3ccc(C(C)C)cc3)nn2-c2ccccc2)cc1`: greater than 10 µM.

In the next test the test system is A549. The experiment in a line: Inhibition of mPGES1-mediated PGE2 production in IL1-beta stimulated human A549 cells assessed as residual activity at 10 uM after 15 mins. It is filed as cell-based.
Settings: not given
Put shortly:
(§2)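 Microsomes from IL-1β (1 ng/ml, 72 h) stimulated A549 cells, diluted in 0.1 M potassium phosphate pH 7.4 with 2.5 mM glutathione. Compound or 1% DMSO added, 15 min at 4 °C. Started with 20 µM PGH2 (final), 1 min at 4 °C. Stopped with FeCl2/citric acid containing 11β-PGE2 internal standard. PGE2 by RP-C18 solid-phase extraction and peak integration.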
With `Cc1ccc(-c2cc(CCC(=O)Oc3ccc(C(C)C)cc3)nn2-c2ccc(Cl)nn2)cc1`, the Activity worked out at 91.4%.
Still for that read-out and setting: then `Cc1ccc(-c2cc(CCC(=O)N3CCN(Cc4ccc(C(C)(C)C)cc4)CC3)nn2-c2ccc3ccccc3n2)cc1`, with 75%; and `CCOC(=O)C1CCN(C(=O)CCc2cc(-c3ccc(C)cc3)n(-c3ccc4ccccc4n3)n2)CC1`, with 84%; and `Cc1ccc(-c2cc(CCC(=O)N3CCN(Cc4ccc(C(C)(C)C)cc4)CC3)nn2-c2ccccc2)cc1`, with 84.6%.
For `Cc1ccc(-c2cc(CCC(=O)Oc3ccc(C(C)C)cc3)nn2-c2ccccc2)cc1`, the Activity is 108%.

Test system in a further test: not listed separately
Put plainly: Inhibition of mPGES1-mediated PGE2 production in IL1-beta stimulated human A549 cells after 15 mins. In kind it is cell-based. As to conditions: A549, 0.25 h. Put shortly:
as §2
The compound `Cc1ccc(-c2cc(CCC(=O)Oc3ccc(C(C)C)cc3)nn2-c2ccc(Cl)nn2)cc1` showed an IC50 greater than 10 µM.
The same measure, in the same setting: next, `Cc1ccc(-c2cc(CCC(=O)N3CCN(Cc4ccc(C(C)(C)C)cc4)CC3)nn2-c2ccc3ccccc3n2)cc1`: greater than 10 µM; `CCOC(=O)C1CCN(C(=O)CCc2cc(-c3ccc(C)cc3)n(-c3ccc4ccccc4n3)n2)CC1`: greater than 10 µM; `Cc1ccc(-c2cc(CCC(=O)N3CCN(Cc4ccc(C(C)(C)C)cc4)CC3)nn2-c2ccccc2)cc1`: greater than 10 µM.
On the same count and under the same terms, then `Cc1ccc(-c2cc(CCC(=O)Oc3ccc(C(C)C)cc3)nn2-c2ccccc2)cc1`, with greater than 10 µM.

(Values after ChEMBL document CHEMBL1828531, “Pyrazol-3-propanoic acid derivatives as novel inhibitors of leukotriene biosynthesis in human neutrophils” (Eur J Med Chem, 2011).)
